The list is not random: actives were taken first. Their share in the collection is about 5.7%.
T cruzi repl – blocks replication of Trypanosoma cruzi | T. cruzi beta-gal in NIH3T3, luminescence, 90 h | inhibition, % (concentration not given with the values) | actives 1.4% (n = 300,000) | AID 1885;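 active = mean inhibition across valid replicates above about 55%, limit read from the data; inconclusive = mean below that limit but half or more replicates reach it; inactive = mean below it, under half of replicates reach it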;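 also: signal also drops with host cell toxicity which is not excluded here; 0% = plate median of DMSO wells and 100% = zero luminescence signal; higher percent means less beta-gal luminescence so fewer parasites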
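Assay system: NIH/3T3 fibroblasts plus reporter T. cruzi. Amount: NIH/3T3 cells, 5,000 per well. Buffer or medium: DMEM, 2% fetal bovine serum. Doses: compound pinned at 50 nL/well, DMSO. Schedule: ≥90 h infection period, 3 h prior cell attachment. Signal: luminescent β-galactosidase signal after 60 min lysis. Read-out: parasite load inhibition, %.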
SKKanGAS inh – SKKanGAS growth inhibition. S. pyogenes SKKanGAS, kanamycin growth, BacTiter-Glo, 6 h. actives 1.3% (n = 300,000). inhibition, % at 7.5 µM;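 active = mean replicate score, as percent of positive control median, at least 50; inconclusive = mean below 50 but one replicate at or above 50; inactive = mean and every replicate below 50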;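 also: strain carries kanamycin resistance gene driven by streptokinase promoter and grows in 40 µg/ml kanamycin; loss of luminescence reflects streptokinase promoter inhibition or plain growth inhibition; 0% = median of DMSO wells and 100% = positive control at its reference dose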
Calb FLC – C. albicans growth modulation with fluconazole; growth inhibition, % (no concentration beside the values); C. albicans CaCi-2 + fluconazole, Alamar Blue growth, 48 h; actives 0.57% (n = 300,000); AID 1979;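 active = growth inhibition above about 58% in most replicates, limit read from the data, passing the limit was not always enough; inconclusive = exactly half the replicates above a set limit; inactive = most replicates below a set limit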;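 also: all wells also contain fluconazole at 8 µg/ml as a sub-toxic cotreatment; 0% = median of DMSO wells and 100% = median of geldanamycin control wells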
Beta apoptosis – beta cell apoptosis inhibition. protection from apoptosis, % (no concentration beside the values). actives 0.8% (n = 300,000). INS-1E cytokine-induced death, ATP luminescence, 48 h; percent of positive-control rescue, neutral wells zero;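 active = Every replicate reaches about 75%, or at least half do and their mean reaches it too, limit read from the data; inconclusive = At least half of replicates reach the limit but their mean does not; inactive = Under half of replicates reach the limit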;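 also: 0% = cytokine-treated negative control wells and 100% = positive control rescue; higher means more ATP so stronger rescue from cytokine killing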
Mdm2-MdmX inh – human Mdm2/MdmX binding inhibition; actives 3% (n = 330,000); SaOS-2 split-luciferase Mdm2/MdmX complementation, luminescence; inhibition, % at 8 µM; AID 485346; O15151+Q00987;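 active = inhibition of at least 50% at 8 µM in the primary screen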
CSC inhib – cancer stem cell inhibition | cancer stem cell-like cells viability, luminescence | inhibition, % at 7.5 µM | actives 1.1% (n = 300,000); in the data active = inhibition above about 75%; inconclusive = no clear call, values can overlap the other calls; tested in HMLE shEcad cells
* = called active by the depositor; ? = inconclusive; . = not tested or not shown.

SMILES | T cruzi repl | SKKanGAS inh | Calb FLC | Beta apoptosis | Mdm2-MdmX inh | CSC inhib
Cc1cccc(N(C(=O)CNC(=O)c2ccco2)C(C(=O)NC2CCCCC2)c2cccnc2)c1 (configuration not stated) | 7.9 | -0.2 | 4.0 | 0.8 | -12.4 | -16.2
COc1cc(OC)cc(C(=O)Nc2nc3ccccc3[nH]2)c1 | 9.4 | 59.0* | -13.4 | 3.5 | -44.5 | 4.7
O=C(/C=C/c1ccc(O)c(O)c1)c1ccccc1O | -17.0 | -4.9 | -10.8 | -3.4 | -73.9 | 43.9
CN(C)CCCNC(=O)c1cc2c3ccccc3n(C)c2s1 | 74.3* | 7.3 | ? | 2.2 | 16.6 | 24.1
Cc1ccc(C)c(NC(=O)c2cc(-c3ccccc3)nn2-c2ccccc2)c1 | -12.2 | -9.1 | 29.4 | -2.7 | 15.8 | 89.4*
N#Cc1c(N)nc2c(c1-c1cccc(O)c1)CCCCCC2 | -1.5 | -9.1 | 15.0 | -3.0 | 34.8 | 81.8*
COc1ccc2sc(-c3ccccc3OC)c(-c3ccc(O)cc3)c2c1 | . | . | . | -0.6 | 22.2 | 108.5*
O=C(NCc1ccco1)c1cc(-c2ccccc2)nc2ccccc12 | 4.1 | -13.6 | 5.9 | 3.8 | 15.2 | -4.8
OCC1(CCCc2ccccc2)CCN(Cc2cnc(N3CCOCC3)s2)CC1 | 58.7* | -4.3 | 13.2 | -2.5 | 13.5 | 13.9
CCN1/C(=C\c2ccc3cc(C)ccc3[n+]2CC)Sc2cc(C)c(C)cc21 | 63.9* | 70.8* | 103.9* | . | . | .
Cc1cccc(-n2cc(CNCCc3nc(C)cc(C)n3)c(-c3cccc(F)c3)n2)c1 | 36.4 | 17.4 | -2.7 | 10.4 | 46.7 | 19.7
CC(C)CN(C(=O)COC(=O)COc1ccc2c(c1)CCC2)c1c(N)n(Cc2ccccc2)c(=O)[nH]c1=O | -6.9 | -3.9 | -9.6 | -4.0 | 24.1 | -6.6
COc1ccc2[nH]c(C)c(CCNC(=S)Nc3cc(C)ccc3C)c2c1 | 8.9 | -0.5 | -6.9 | . | 30.9 | -2.1
C[C@H]1CN([C@@H](C)CO)C(=O)Cc2cc(NC(=O)CCC(F)(F)F)ccc2O[C@H]1CN(C)S(=O)(=O)c1ccc(F)cc1 | . | . | . | -8.3 | 43.2 | 45.0
Cc1ccccc1C(=O)NNC(=S)NC(=O)c1ccccc1 | -47.1 | 48.0 | 97.7* | 11.2 | 27.9 | -6.4
Cc1ccc(Oc2ccc(C(F)(F)F)cc2[N+](=O)[O-])c([N+](=O)[O-])n1 | 35.5 | 9.2 | -1.4 | -1.4 | 7.3 | -0.3
Cc1ccccc1N1CCN(Cc2c[nH]c3ccccc23)CC1 | 60.2* | -5.7 | -18.2 | 111.2* | 9.4 | 30.4
O=C(/C=C/c1ccccc1Cl)c1ccccc(=O)c1O | 57.9* | 90.1* | 6.6 | 60.2 | . | 107.7*
CCOc1cc(/C=N/N=C(N)N)ccc1OCc1ccc(Cl)cc1 | 30.9 | 4.0 | 104.7* | 15.8 | . | 105.6*
CC1=NN(c2nc(-c3ccccc3)cs2)C(=O)C1 | -12.3 | 66.1* | -1.0 | 2.3 | -10.5 | .
Cc1nn2cnnc2c(C)c1Cc1c(F)cccc1Cl | 3.7 | 6.5 | -2.2 | -1.8 | -6.8 | -6.5
COCC1CCCCN1C(=O)c1cc(COc2ccc3ncccc3c2)on1 (configuration not stated) | -119.8 | -10.7 | 17.3 | 85.9* | 22.8 | 3.1
COc1cc(NC(=O)CCc2c(C)[nH]c(=O)c(C#N)c2C)cc(OC)c1 | 1.4 | 0.3 | 3.9 | 0.8 | 7.3 | -8.3
CCn1c(=O)c(C(=O)NCc2ccccc2OC)c(O)c2ccccc21 | -5.7 | 1.2 | -4.9 | -3.7 | -23.1 | 75.6*
Cc1c(/C=N/NC(=O)c2ccc(O)cc2)c2ccccn2c1C(=O)c1ccc(F)cc1 | 20.3 | 51.9* | -0.8 | 5.6 | 46.4 | 29.6
SMILES | T cruzi repl | SKKanGAS inh | Calb FLC | Beta apoptosis | Mdm2-MdmX inh | CSC inhib
Fc1cccc(-c2cc3nc4c(c(NCc5ccco5)n3n2)CCCC4)c1 | 40.8 | 5.9 | 10.8 | 20.0 | -90.0 | 93.3*
COc1ccc2sc(-c3ccc(N(C)C)cc3)c(C#CCCO)c2c1 | . | . | . | 2.6 | 47.4 | 122.4*
COc1cccc(CN2CCCC(CNC(=O)c3ccc(F)cc3)C2)c1OC (configuration not stated) | 68.4* | 0.0 | 0.2 | -2.9 | 8.5 | 14.7
O=C(C1=C(O)C(=O)N(CC2CCCO2)C1c1ccccc1F)c1ccco1 (configuration not stated) | -6.7 | 1.1 | -4.2 | -3.2 | -5.8 | .
COc1cccc(/C=C2\Sc3ccc(C(=O)NCc4cccnc4)cc3N(C)C2=O)c1 | 36.6 | 38.1 | 5.9 | 7.2 | 12.1 | 52.1
Cc1ccc(C(O)CCc2ccc(N)cc2)cc1 (configuration not stated) | 24.1 | 4.6 | -5.9 | -2.0 | 4.0 | 12.1
COC(=O)COc1ccc(S(=O)(=O)Nc2ccc3c(c2)OCO3)cc1 | -19.6 | -3.7 | 27.9 | -2.1 | 14.5 | 0.4
Cc1ccc(NC(=O)CCC(=O)NNC(=S)Nc2ccccc2)c(C)c1 | -12.8 | -2.7 | -18.6 | -2.3 | -23.7 | -11.6
COc1ccc(NC(=O)Nc2ccc3c(c2)N(C)C(=O)CS3)cc1OC | -10.1 | 11.9 | -6.0 | 0.6 | 35.4 | -14.1
CN(C)CCCN(C(=O)c1ccc(Cl)s1)c1nc2cc3c(cc2s1)OCO3 | ? | 2.8 | -17.6 | 3.2 | 22.5 | -8.9
COC(=O)Nc1c(-c2ccccc2)nc2ccc(C)cn12 | . | -4.6 | -5.3 | -2.4 | 6.4 | -6.9
COc1ccccc1OC(C)C(=O)Nc1ccccc1C(=O)NCC1CCCO1 (configuration not stated) | 2.3 | . | 10.2 | 0.9 | -6.3 | -16.4
Cc1cccc(CSc2[nH]c(=O)ncc2C)c1 | 8.1 | -13.2 | 1.2 | 6.3 | 25.6 | 1.3
Cc1cccc(NC(=O)C2C(C(=O)O)C3C=CC2C32CC2)c1C (configuration not stated) | 1.2 | -0.6 | -6.5 | 6.9 | 14.4 | -11.9
CCn1c(C(=O)NCc2cccnc2)cc2sc(Cl)cc21 | 61.7* | -4.3 | 23.5 | -3.3 | 1.6 | -2.3
c1ccc2cc(OCCCn3ccnc3)ccc2c1 | 62.8* | -2.4 | -2.2 | -3.5 | -0.2 | -14.1
O=C(NCC1CCCO1)C(=O)N/N=C/c1ccc(OCc2ccccc2Cl)cc1 (configuration not stated) | -10.6 | 3.2 | 2.1 | -4.8 | -13.6 | 9.0
CCN1CCN(c2cc(C)c3cc(NC(=S)N4CCCCC4)ccc3n2)CC1 | 57.7* | -23.9 | ? | -1.3 | 36.9 | 11.7
CN(C)c1ccc(C=C(c2nnnn2-c2ccccc2)c2nnnn2-c2ccccc2)cc1 | 14.9 | 5.5 | 15.6 | 4.6 | 21.1 | 4.3
CN(C)CCNC(=O)/C(=C/c1ccc(-c2cccc([N+](=O)[O-])c2)o1)NC(=O)c1ccccc1 | 8.1 | -6.6 | -1.7 | 1.3 | 43.3 | 9.5
O=C(NCc1ccc(Cl)cc1)C1CC(O)CN1S(=O)(=O)c1ccc(Cl)cc1 (configuration not stated) | 3.5 | -7.6 | -3.5 | 2.7 | -29.5 | -8.6
CCn1ncc(CN2CCCC(CNC(=O)c3ccc(F)cc3)C2)c1C (configuration not stated) | 73.4* | -1.1 | -3.3 | -2.7 | -24.5 | -5.4
